Laboratory results reported in ChEMBL document CHEMBL2311341, “Design, synthesis and inhibitory activities of naringenin derivatives on human colon cancer cells” (Bioorg Med Chem Lett, 2013).

Tests used:
HCT-116 = experiment: Cytotoxicity against human HCT116 cells after 7 days by crystal violet staining based clonogenic assay; type: functional, cell-based; conditions: HCT-116, 168 h
Procedure, shortened: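 HCT116 cells in DMEM with 10% heat-inactivated FBS, seeded at 5 × 10³ cells/well in 24-well plates, untreated or exposed to four compound concentrations for 7 days. Colonies were fixed with 6% glutaraldehyde and stained with 0.1% crystal violet, and survival density was read by densitometry. IC50 came from curve fitting. The whole experiment was repeated independently three times.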

[1] = target: Cyclin-dependent kinase 2/cyclin E1 (Homo sapiens) (UniProt P24864+P24941); experiment: Inhibition of CDK2/cyclinE (unknown origin) using histone-H1 and [gamma-33P]ATP at 10 uM by scintillation counting; type: protein-complex assay
Procedure, shortened: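 CDK2/cyclin E was run under a commercial kinase-profiling protocol in 8 mM MOPS pH 7.0 with 0.2 mM EDTA, 0.1 mg/ml histone H1, 10 mM magnesium acetate and 10 micromolar ATP including γ-³³P-ATP (500 cpm/pmol). Incorporation was measured by scintillation counting, with the no-inhibitor count set as 100% activity. Runs were done in triplicate.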

[2] = tested on: Radical scavenging activity; experiment: Antioxidant activity assessed as DPPH radical scavenging activity by spectrophotometry; type: functional; design: concentration or dose not given beside the values

| Compound | inhibition [1] [%] | IC50 (HCT-116) [µM] | Activity [2] [%] |
| --- | --- | --- | --- |
| C=CCOc1cc(O)c2c(c1)OC(c1ccc(O)cc1)CC2=O (configuration not stated) | 84 | 1.91 | 20.7 |
| Cc1ccccc1C(=O)Oc1cc(O)c2c(c1)OC(c1ccc(O)cc1)CC2=O (configuration not stated) | 48.9 | 6.03 | 14.2 |
| CCOC(=O)N/N=C1\CC(c2ccc(O)cc2)Oc2cc(O)cc(O)c21 (configuration not stated) | 62.3 | 4.35 | 70.6 |
| O=C1CC(c2ccc(O)cc2)Oc2cc(O)cc(O)c21 (racemic) | 14.9 | 36.8 | 59.3 |
| O=C1O[C@H]([C@@H](O)CO)C(O)=C1O | – | – | 89.1 |
| CC(C)C(=O)Oc1cc(O)c2c(c1)OC(c1ccc(O)cc1)CC2=O (configuration not stated) | 42.1 | 15.9 | 15.4 |

Continued, in another order:

| inhibition [1] [%] | Compound | IC50 (HCT-116) [µM] | Activity [2] [%] |
| --- | --- | --- | --- |
| 42 | O=C(Oc1ccccc1)Oc1cc(O)c2c(c1)OC(c1ccc(O)cc1)CC2=O (configuration not stated) | 20 | 15.9 |
| 83.6 | O=C(Oc1cc(O)c2c(c1)OC(c1ccc(O)cc1)CC2=O)c1cccs1 (configuration not stated) | 1.2 | 11.2 |
